Experimental data taken from publication PMC11383987 (bioRxiv, 2024).
Changes are numbered by the printed parent chain.

Columns and labels:
[1] = system: A. thaliana PIN3; assay: Xenopus oocyte efflux assay, PIN3 with PID kinase; assay type: cell-based, Arabidopsis thaliana; conditions: PIN3 with PID kinase in oocytes, NPA-sensitive, internal concentration 1 µM
Method in brief: (§1)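 Xenopus oocytes received 150 ng PIN8 or PIN3 cRNA; PIN3 was given with or without 75 ng PID kinase cRNA. [3H]-IAA or [3H]-2,4-D was injected to an internal 1 µM, ± 10 μM NPA internally. Residual radioactivity per oocyte was counted by scintillation over a time course (10 oocytes per point) and set against the initial 100%. %/min rates came from linear regression; each replicate used a different female.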

[2] = target: T1, PIN8 N223A (Arabidopsis thaliana, UniProt Q9LFP6, N223A); assay: SSM electrophysiology peak current response, PIN8 N223A proteoliposomes; assay type: biochemical; conditions: for effect of N223A mutation on affinity/binding: PIN8 N223A vs WT
T1 sequence (Q9LFP6 1-367 N223A): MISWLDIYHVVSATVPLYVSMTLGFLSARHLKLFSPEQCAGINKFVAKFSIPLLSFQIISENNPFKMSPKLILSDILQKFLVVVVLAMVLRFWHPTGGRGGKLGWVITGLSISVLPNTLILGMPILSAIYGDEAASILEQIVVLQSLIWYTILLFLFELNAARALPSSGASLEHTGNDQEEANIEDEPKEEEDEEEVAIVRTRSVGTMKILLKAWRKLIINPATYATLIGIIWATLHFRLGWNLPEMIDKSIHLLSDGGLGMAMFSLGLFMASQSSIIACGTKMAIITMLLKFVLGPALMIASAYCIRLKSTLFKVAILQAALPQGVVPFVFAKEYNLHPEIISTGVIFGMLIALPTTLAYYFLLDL

[3] = target: T2, PIN8 Y150A (Arabidopsis thaliana, UniProt Q9LFP6, Y150A); assay: SSM electrophysiology peak current response, PIN8 Y150A proteoliposomes; assay type: biochemical; conditions: for Imax: PIN8 Y150A
T2 sequence (Q9LFP6 1-367 Y150A): T1 sequence (Q9LFP6 1-367 N223A) with Y150A, A223N

[4] = system: A. thaliana stem segments (wild type and pin1 mutants); assay: Arabidopsis stem segment transport assay; set-up: species or system Arabidopsis thaliana
Method in brief: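 Stem sections (2 cm) were cut above the rosette of 5-week-old Col-0 or pin1 plants. They were inverted into buffer (500 pM IAA, 1% sucrose, 5 mM MES pH 5.5) ± 100 μM NPA for 2 h. They were then moved to buffer with 417 nM [3H]-IAA or [3H]-2,4-D ± NPA for 2 h. Three 5 mm segments were dissected and counted by liquid scintillation.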

[5] = target: T3, PIN8 (Arabidopsis thaliana, UniProt Q9LFP6); assay: Xenopus oocyte efflux assay, PIN8; assay type: cell-based; conditions: PIN8 in oocytes, NPA-sensitive, internal concentration 1 µM
T3 sequence (Q9LFP6 1-367): T1 sequence (Q9LFP6 1-367 N223A) with A223N
Method in brief: as §1

[6] = target: T4, PIN8 N117A (Arabidopsis thaliana, UniProt Q9LFP6, N117A); assay: SSM electrophysiology peak current response, PIN8 N117A proteoliposomes; assay type: biochemical; conditions: 100 μM or 2 mM substrate, relative to WT
T4 sequence (Q9LFP6 1-367 N117A): T1 sequence (Q9LFP6 1-367 N223A) with N117A, A223N
Method in brief: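 The N117A point mutant of PIN8 was made by site-directed mutagenesis. It was reconstituted in proteoliposomes in Ca2+-free Ringer pH 7.4 and immobilised on SSM sensors. Peak currents were recorded after a single solution exchange to 100 μM or 2 mM substrate and expressed relative to wild type. Mean ± s.e.m., n = 3 sensors; one-way ANOVA.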

[7] = target: T3, PIN8; assay: KD of substrate binding by competition with NPA binding current; conditions: KD relative to IAA
Method in brief: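 Purified PIN8 (LMNG) was reconstituted at LPR 10 into soy polar lipid/POPC liposomes in Ca2+-free Ringer pH 7.4 and adsorbed on SSM sensors. Current from 100 µM NPA was recorded with test compound at 0–1000 µM in both activating and non-activating solutions (3 s single exchange). KD was taken as the half-maximal point of a one-site fit of peak current inhibition. n = 3 sensors, 3 technical replicates each.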

[8] = target: T3, PIN8; conditions: read-out: KD of IAA binding by PIN8, previously described; cited from earlier work

Imax ([2]; PIN8 N223A)	SMILES	2,4-D export rate relative to the IAA transport rate [1]	effect of N223A mutation on affinity/binding [2]	EC50 [3]	Imax [3]	transport in pin1 mutants ([4]; pin1 mutant stem segments)	transport lower than IAA transport ([4]; wildtype plants, stem segments)	2,4-D export transport rate relative to that determined for IAA [5]	current response with N117A mutation [6]	affinity lower compared to IAA [7]	Kd [8]
–	O=C(O)COc1ccc(Cl)cc1Cl [2,4-D, 2,4-dichlorophenoxyacetic acid]	about half	completely abolishes binding	684 ± 256 µM	5 ± 1 nA	completely abolished	about 20 fold	about half	abolishes the current response	–	–
–	O=C(O)COc1ccc(Cl)cc1 [4-CPA, 4-chlorophenoxyacetic acid]	–	completely abolishes binding	2620 ± 263 µM	5 ± 0.4 nA	–	–	–	abolishes the current response	~ 8 fold	–
2 ± 0.8 nA	O=C(O)Cc1c[nH]c2ccccc12 [IAA, indole-3-acetic acid]	–	reduces affinity for IAA only slightly	1210 ± 298 µM	4 ± 0.3 nA	–	–	–	–	–	40 ± 15 µM
